Laboratory results as given in ChEMBL document CHEMBL3352166, “Structure-guided design and development of novel benzimidazole class of compounds targeting DNA gyraseB enzyme of Staphylococcus aureus” (Bioorg Med Chem, 2014).
Converted amounts (≈) assume the structure as drawn.

Columns and labels:
[1] = molecular target: DNA gyrase subunit B (Staphylococcus aureus, UniProt P0A0K8); assay: Inhibition of Staphylococcus aureus DNA gyrase B ATPase activity
[2] = molecular target: DNA gyrase (Staphylococcus aureus, UniProt P0A0K8+P20831); assay: Inhibition of Staphylococcus aureus DNA gyrase-mediated supercoiling of relaxed DNA using pBR 322 as substrate by agarose gel electrophoresis analysis; type: protein-complex assay
[3] = test system: Staphylococcus aureus; assay: Antimicrobial activity against Staphylococcus aureus MTCC 3160 after 16 to 24 hrs by agar dilution method; type: functional
In short: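 MIC by agar dilution per CLSI on Mueller-Hinton agar. Overnight colonies were suspended to about 10^6 cfu/mL, and 1 mL was added to 19 mL medium. Compounds were made up in 0.9% saline and tested over about 10 doubling dilutions, 100 µM to 0.1 µM. Plates ran 16-20 h at 35 °C in ambient air. MIC was the lowest concentration preventing visible growth.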

[4] = test system: Staphylococcus aureus; assay: Antimicrobial activity against methicillin-resistant Staphylococcus aureus MTCC 96 after 16 to 24 hrs by agar dilution method; type: functional
In short: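 Agar dilution per CLSI guidelines on Mueller-Hinton agar. Overnight colonies suspended to about 10^6 cfu/mL, and 1 mL added to 19 mL medium. Stocks in 0.9% saline, tested over about 10 doubling dilutions from 100 µM to 0.1 µM. Plates incubated at 35 °C in ambient air for 16-20 h. MIC taken as the lowest concentration preventing visible growth.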

[5] = Cytotoxicity against human HEK293 cells assessed as reduction in cell viability at 100 uM after 72 hrs by MTT assay; type: cell-based; conditions: read-out: INH
In short: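 HEK-293 cells were seeded at 5000 per well and left 24 h, then washed. They were exposed to 100 µM in RPMI + 5% FBS + 1% penicillin/streptomycin, with final DMSO ≤0.5%, for 72 h at 37 °C in 5% CO2. DMSO-treated cultures served as controls. Viability was read by MTT at 570 nm, in triplicate, as percentage inhibition.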

[6] = test system: Staphylococcus aureus; assay: Antimicrobial activity against Staphylococcus aureus infected in CD1 mouse assessed as animal protection at 5 mg/kg, iv treated 4 hrs after infection measured 24 hrs post infection; type: functional
In short: (§1)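 Female CD-1 mice (20–25 g, ten per group) were infected intraperitoneally with 3 × 10^7 cfu/mouse, slightly above LD100. Test compound was given iv at 5, 10 or 25 mg/kg at infection and 4 h post infection. Vancomycin at 5 mg/kg served as comparator. Survival was scored 24 h post infection.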

[7] = test system: Staphylococcus aureus; assay: Antimicrobial activity against Staphylococcus aureus infected in CD1 mouse assessed as animal protection at 10 mg/kg, iv treated 4 hrs after infection measured 24 hrs post infection; type: functional; in short: as §1
[8] = species on record: Danio rerio; assay: Cardiotoxicity in zebra fish assessed as change in heart rate up to 30 uM; type: toxicity, organism-based; conditions: zebrafish, in vivo
In short: (§2)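 Zebrafish larvae at 3 dpf were dosed in 24-well plates, 5 embryos per well, in 0.1% DMSO vehicle at 1–30 µM for 4 h at 28 °C. Terfenadine 20 µM was the positive control. Atrial and ventricular beats were watched by light microscopy, timing 30 beats and averaging 5 embryos per well. Results are mean ± SEM, with significance versus control.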

[9] = species on record: Danio rerio; assay: Cardiotoxicity in zebra fish assessed as AV ratio up to 30 uM; type: organism-based; conditions: zebrafish, in vivo; in short: as §2
[10] = test system: Staphylococcus aureus; assay: Inhibition of biofilm formation in methicillin-resistant Staphylococcus aureus MTCC 96 after 24 hr incubation by tissue culture plate method; conditions: MTCC 96, 24 h
[11] = test system: Staphylococcus aureus; assay: Antimicrobial activity against Staphylococcus aureus infected in CD1 mouse assessed as animal protection at 25 mg/kg, iv treated 4 hrs after infection measured 24 hrs post infection

Chain of DNA gyrase subunit B (P0A0K8 whole entry): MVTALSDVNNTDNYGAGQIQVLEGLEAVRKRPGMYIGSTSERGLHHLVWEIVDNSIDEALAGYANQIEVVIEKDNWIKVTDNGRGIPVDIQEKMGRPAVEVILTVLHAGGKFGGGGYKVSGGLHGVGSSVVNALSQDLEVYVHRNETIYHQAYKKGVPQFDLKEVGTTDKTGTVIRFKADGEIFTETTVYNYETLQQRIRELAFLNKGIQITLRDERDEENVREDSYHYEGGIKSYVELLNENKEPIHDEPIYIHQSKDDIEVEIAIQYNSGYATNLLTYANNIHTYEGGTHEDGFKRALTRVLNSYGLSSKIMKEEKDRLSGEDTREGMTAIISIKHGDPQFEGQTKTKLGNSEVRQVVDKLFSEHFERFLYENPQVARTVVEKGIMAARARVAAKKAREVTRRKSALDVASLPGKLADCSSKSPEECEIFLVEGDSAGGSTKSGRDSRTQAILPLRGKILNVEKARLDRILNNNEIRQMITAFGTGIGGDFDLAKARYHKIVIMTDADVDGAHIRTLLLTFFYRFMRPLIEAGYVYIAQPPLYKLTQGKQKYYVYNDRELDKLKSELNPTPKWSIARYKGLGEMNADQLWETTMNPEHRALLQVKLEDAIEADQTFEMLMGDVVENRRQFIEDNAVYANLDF
Chain of DNA gyrase (P0A0K8 whole entry): as above
Chain of DNA gyrase (P20831 whole entry): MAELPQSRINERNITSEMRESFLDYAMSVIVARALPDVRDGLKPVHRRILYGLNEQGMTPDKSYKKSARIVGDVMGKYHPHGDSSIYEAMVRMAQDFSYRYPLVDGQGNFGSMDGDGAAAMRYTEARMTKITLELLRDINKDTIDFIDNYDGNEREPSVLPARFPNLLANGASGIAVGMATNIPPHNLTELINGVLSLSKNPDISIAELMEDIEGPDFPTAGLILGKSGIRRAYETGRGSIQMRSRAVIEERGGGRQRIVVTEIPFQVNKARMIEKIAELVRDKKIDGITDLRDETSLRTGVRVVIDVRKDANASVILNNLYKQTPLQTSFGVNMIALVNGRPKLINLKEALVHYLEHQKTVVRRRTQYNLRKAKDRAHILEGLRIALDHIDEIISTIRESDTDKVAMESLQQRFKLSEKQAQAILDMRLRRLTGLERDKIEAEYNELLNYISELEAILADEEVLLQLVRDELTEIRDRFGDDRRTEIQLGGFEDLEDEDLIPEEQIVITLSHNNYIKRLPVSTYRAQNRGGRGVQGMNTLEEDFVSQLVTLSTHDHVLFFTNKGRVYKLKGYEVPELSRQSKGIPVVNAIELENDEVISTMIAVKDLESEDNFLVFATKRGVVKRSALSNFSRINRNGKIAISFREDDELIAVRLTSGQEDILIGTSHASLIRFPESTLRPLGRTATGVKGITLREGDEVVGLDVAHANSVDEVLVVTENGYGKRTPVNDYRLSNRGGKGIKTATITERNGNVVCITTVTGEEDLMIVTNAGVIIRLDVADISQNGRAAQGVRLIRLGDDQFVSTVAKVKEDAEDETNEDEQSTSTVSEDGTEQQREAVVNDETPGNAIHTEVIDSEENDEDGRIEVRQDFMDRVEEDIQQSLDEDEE

SMILES | IC50 [1] [µM] | IC50 [2] [µM] | MIC [3] [µM] | MIC [4] [µM] | cytotoxicity at 72 h, 100 µM [5] [%] | Activity [6] [%] | Activity [7] [%] | Activity [8] | Activity [9] | IC50 [10] [µM] | Activity [11] [%]
O=C(O)CCCC(=O)Nc1ccc(-c2nc3cc(F)ccc3[nH]2)cc1 | 1.32 | 1.13 | 4.57 (≈ 1.56 µg/mL) | 9.15 (≈ 3.12 µg/mL) | 7.59 | 60 | 80 | Non-toxic | Non-toxic | 9.63 | 100
O=C(O)CC(=O)Nc1ccc(-c2nc3cccnc3[nH]2)cc1 | 21.8 | 8.9 | 42.2 (≈ 12.5 µg/mL) | 42.2 (≈ 12.5 µg/mL) | 27.2 | – | – | – | – | 71.9 | –
COc1ccc2[nH]c(-c3ccc(NC(=O)CSCC(=O)O)cc3)nc2c1 | 9.31 | 16 | 67.3 (≈ 25 µg/mL) | 67.3 (≈ 25 µg/mL) | 22.6 | – | – | – | – | > 100 | –
O=C(O)CCCCC(=O)Nc1ccc(-c2nc3ccccc3[nH]2)cc1 | 5.7 | 6.12 | 37 (≈ 12.5 µg/mL) | 37 (≈ 12.5 µg/mL) | 32.1 | – | – | – | – | 81.5 | –
COC(=O)CCCC(=O)Nc1ccc(-c2nc3cc(Cl)ccc3[nH]2)cc1 | 35.6 | 22.2 | 67.2 (≈ 25 µg/mL) | 134 (≈ 50 µg/mL) | 27.9 | – | – | – | – | > 100 | –
O=C(O)COCC(=O)Nc1ccc(-c2nc3cc(Cl)ccc3[nH]2)cc1 | 15.3 | 12.5 | 34.7 (≈ 12.5 µg/mL) | 69.5 (≈ 25 µg/mL) | 29.7 | – | – | – | – | 71.2 | –
COC(=O)CCCC(=O)Nc1ccc(-c2nc3cc(OC)ccc3[nH]2)cc1 | 21.3 | 12.5 | 68 (≈ 25 µg/mL) | 34 (≈ 12.5 µg/mL) | 50.5 | – | – | – | – | 63.9 | –
O=C(O)CSCC(=O)Nc1ccc(-c2nc3cccnc3[nH]2)cc1 | 2.31 | 1.7 | 4.55 (≈ 1.56 µg/mL) | 9.12 (≈ 3.12 µg/mL) | 31.9 | – | – | – | – | 11.3 | –
COc1ccc2[nH]c(-c3ccc(NC(=O)CCCC(=O)O)cc3)nc2c1 | 8.93 | 5.32 | 35.4 (≈ 12.5 µg/mL) | 35.4 (≈ 12.5 µg/mL) | 22.4 | – | – | – | – | 52.2 | –
COC(=O)CCCC(=O)Nc1ccc(-c2nc3cc([N+](=O)[O-])ccc3[nH]2)cc1 | 9.83 | 5.3 | 32.7 (≈ 12.5 µg/mL) | 32.7 (≈ 12.5 µg/mL) | 35.9 | – | – | – | – | 59.3 | –
O=C(O)CC(=O)Nc1ccc(-c2nc3cc([N+](=O)[O-])ccc3[nH]2)cc1 | 4.93 | 2.23 | 9.18 (≈ 3.12 µg/mL) | 18.3 (≈ 6.24 µg/mL) | 26.9 | – | – | – | – | 18.4 | –
O=C(O)CCC(=O)Nc1ccc(-c2nc3ccccc3[nH]2)cc1 | 7.32 | 6.12 | 20.2 (≈ 6.25 µg/mL) | 40.4 (≈ 12.5 µg/mL) | 2.9 | – | – | – | – | 88.3 | –
O=C(O)CC(=O)Nc1ccc(-c2nc3ccccc3[nH]2)cc1 | 6.91 | 6.12 | 42.3 (≈ 12.5 µg/mL) | 21.2 (≈ 6.25 µg/mL) | 7.2 | – | – | – | – | 47.8 | –
COc1ccc2[nH]c(-c3ccc(NC(=O)CC(=O)O)cc3)nc2c1 | 11.1 | 18.4 | 38.4 (≈ 12.5 µg/mL) | 76.8 (≈ 25 µg/mL) | 27.4 | – | – | – | – | > 100 | –
O=C(O)CCCCC(=O)Nc1ccc(-c2nc3cc([N+](=O)[O-])ccc3[nH]2)cc1 | 9.82 | 6.09 | 32.6 (≈ 12.5 µg/mL) | 32.6 (≈ 12.5 µg/mL) | 31.7 | – | – | – | – | 44.2 | –
O=C(O)CCCCC(=O)Nc1ccc(-c2nc3cc(Cl)ccc3[nH]2)cc1 | 13.1 | 8.91 | 33.6 (≈ 12.5 µg/mL) | 33.6 (≈ 12.5 µg/mL) | 39.7 | – | – | – | – | 39.2 | –
O=C(O)COCC(=O)Nc1ccc(-c2nc3cccnc3[nH]2)cc1 | 6.93 | 4.7 | 19.1 (≈ 6.25 µg/mL) | 38.3 (≈ 12.5 µg/mL) | 38.7 | – | – | – | – | 82.5 | –
COC(=O)CCCC(=O)Nc1ccc(-c2nc3cccnc3[nH]2)cc1 | 5.23 | 6.8 | 36.9 (≈ 12.5 µg/mL) | 36.9 (≈ 12.5 µg/mL) | 57.5 | – | – | – | – | 79.3 | –
COc1ccc2[nH]c(-c3ccc(NC(=O)CCC(=O)O)cc3)nc2c1 | 13.4 | 11.3 | 73.7 (≈ 25 µg/mL) | 73.7 (≈ 25 µg/mL) | 26.7 | – | – | – | – | > 100 | –
COc1ccc2[nH]c(-c3ccc(NC(=O)COCC(=O)O)cc3)nc2c1 | 4.34 | 3.06 | 17.6 (≈ 6.25 µg/mL) | 17.6 (≈ 6.25 µg/mL) | 23.3 | – | – | – | – | 31.7 | –
O=C(O)CSCC(=O)Nc1ccc(-c2nc3cc([N+](=O)[O-])ccc3[nH]2)cc1 | 3.13 | 2.1 | 8.09 (≈ 3.12 µg/mL) | 17 (≈ 6.56 µg/mL) | 25.2 | – | – | – | – | 10.3 | –
O=C(O)CCC(=O)Nc1ccc(-c2nc3cc(F)ccc3[nH]2)cc1 | 17.6 | 12 | 38.2 (≈ 12.5 µg/mL) | 38.2 (≈ 12.5 µg/mL) | 28.7 | – | – | – | – | 82.7 | –
O=C(O)CCC(=O)Nc1ccc(-c2nc3cc(Cl)ccc3[nH]2)cc1 | 11.2 | 9.8 | 36.4 (≈ 12.5 µg/mL) | 36.4 (≈ 12.5 µg/mL) | 31.7 | – | – | – | – | 53.2 | –
O=C(O)COCC(=O)Nc1ccc(-c2nc3ccccc3[nH]2)cc1 | 6.01 | 4.81 | 38.4 (≈ 12.5 µg/mL) | 46.9 (≈ 15.3 µg/mL) | 40 | – | – | – | – | 68.8 | –
